Data taken from ChEMBL document CHEMBL1141699, “Design, synthesis, and antibacterial activities of novel 3,6-bicyclolide oximes: length optimization and zero carbon linker oximes” (2008).
≈ marks a conversion by molar mass, not a printed value.

How the values were obtained:
Assay type in all cases: functional
Streptococcus pyogenes [1] = assay: Antibacterial activity against MLSB-resistant Streptococcus pyogenes 2912 expressing ermA by broth-microdilution method
How it was run: (§1)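 MIC (µg/ml) by broth microdilution following CLSI standards.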

Moraxella catarrhalis = assay: Antibacterial activity against Moraxella catarrhalis by broth-microdilution method
How it was run: (§2)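 MICs were determined by broth microdilution following CLSI standards and reported in µg/ml.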

Staphylococcus aureus [2] = assay: Antibacterial activity against methicillin-resistant Staphylococcus aureus 33591 by broth-microdilution method; how it was run: as §1
Streptococcus pneumoniae [3] = assay: Antibacterial activity against erythromycin-susceptible Streptococcus pneumoniae 49619 by broth-microdilution method; how it was run: as §1
Streptococcus pneumoniae [4] = assay: Antibacterial activity against efflux-resistant Streptococcus pneumoniae 7701 expressing mefA by broth-microdilution method; how it was run: as §1
Haemophilus influenzae [5] = assay: Antibacterial activity against ampicillin-susceptible Haemophilus influenzae by broth-microdilution method
Staphylococcus aureus [6] = assay: Antibacterial activity against erythromycin-susceptible Staphylococcus aureus 29213 by broth-microdilution method; conditions: ATCC29213; how it was run: as §1
Staphylococcus aureus [7] = assay: Antibacterial activity against MLSB-resistant Staphylococcus aureus 27660 expressing ermA by broth-microdilution method; how it was run: as §1
Haemophilus influenzae [8] = assay: Antibacterial activity against ampicillin-resistant Haemophilus influenzae 33929 expressing beta-lactamase by broth-microdilution method; how it was run: as §1
Streptococcus pneumoniae [9] = assay: Antibacterial activity against MLSB-resistant Streptococcus pneumoniae 700906 expressing erm by broth-microdilution method; how it was run: as §1
Streptococcus pyogenes [10] = assay: Antibacterial activity against erythromycin-susceptible Streptococcus pyogenes 19615 by broth-microdilution method; how it was run: as §2
Streptococcus pyogenes [11] = assay: Antibacterial activity against efflux-resistant Streptococcus pyogenes 1323 expressing mefA by broth-microdilution method; how it was run: as §1

SMILES	MIC (Streptococcus pyogenes [1]) [µg/mL]	MIC (Moraxella catarrhalis) [µg/mL]	MIC (Staphylococcus aureus [2]) [µg/mL]	MIC (Streptococcus pneumoniae [3]) [µg/mL]	MIC (Streptococcus pneumoniae [4]) [µg/mL]	MIC (Haemophilus influenzae [5]) [µg/mL]	MIC (Staphylococcus aureus [6]) [µg/mL]	MIC (Staphylococcus aureus [7]) [µg/mL]	MIC (Haemophilus influenzae [8]) [µg/mL]	MIC (Streptococcus pneumoniae [9]) [µg/mL]	MIC (Streptococcus pyogenes [10]) [µg/mL]	MIC (Streptococcus pyogenes [11]) [µg/mL]
CC[C@H]1OC(=O)[C@H](C)[C@H]2OC/C(=N\Oc3cccnc3)CCO[C@](C)(C[C@@H](C)C(=O)[C@H](C)[C@H]3NC(=O)O[C@@]31C)[C@H](O[C@@H]1O[C@H](C)C[C@H](N(C)C)[C@H]1O)[C@H]2C	4 (≈ 5.26 µM)	≤ 0.06	> 64	0.125 (≈ 0.164 µM)	0.125 (≈ 0.164 µM)	1 (≈ 1.31 µM)	0.125 (≈ 0.164 µM)	0.125 (≈ 0.164 µM)	1 (≈ 1.31 µM)	16 (≈ 21 µM)	≤ 0.06	0.25 (≈ 0.329 µM)
CC[C@H]1OC(=O)[C@H](C)[C@H]2OC/C(=N\Oc3ccccc3)CCO[C@](C)(C[C@@H](C)C(=O)[C@H](C)[C@H]3NC(=O)O[C@@]31C)[C@H](O[C@@H]1O[C@H](C)C[C@H](N(C)C)[C@H]1O)[C@H]2C	4 (≈ 5.26 µM)	≤ 0.06	> 64	≤ 0.06	–	2 (≈ 2.63 µM)	≤ 0.06	≤ 0.06	1 (≈ 1.32 µM)	32 (≈ 42.1 µM)	≤ 0.06	–
CC[C@H]1OC(=O)[C@H](C)[C@H]2OC/C(=N\Oc3ccccc3Cl)CCO[C@](C)(C[C@@H](C)C(=O)[C@H](C)[C@H]3NC(=O)O[C@@]31C)[C@H](O[C@@H]1O[C@H](C)C[C@H](N(C)C)[C@H]1O)[C@H]2C	4 (≈ 5.04 µM)	≤ 0.06	64 (≈ 80.6 µM)	≤ 0.06	–	2 (≈ 2.52 µM)	≤ 0.06	≤ 0.06	2 (≈ 2.52 µM)	32 (≈ 40.3 µM)	≤ 0.06	–
CC[C@H]1OC(=O)[C@H](C)[C@H]2OC/C(=N\Oc3ccccc3-c3ccccc3)CCO[C@](C)(C[C@@H](C)C(=O)[C@H](C)[C@H]3NC(=O)O[C@@]31C)[C@H](O[C@@H]1O[C@H](C)C[C@H](N(C)C)[C@H]1O)[C@H]2C	16 (≈ 19.1 µM)	0.5 (≈ 0.598 µM)	16 (≈ 19.1 µM)	≤ 0.06	0.5 (≈ 0.598 µM)	8 (≈ 9.57 µM)	0.5 (≈ 0.598 µM)	0.5 (≈ 0.598 µM)	8 (≈ 9.57 µM)	16 (≈ 19.1 µM)	≤ 0.06	0.5 (≈ 0.598 µM)
CC[C@H]1OC(=O)[C@H](C)[C@H]2OC/C(=N\Oc3ccc(Cl)cc3)CCO[C@](C)(C[C@@H](C)C(=O)[C@H](C)[C@H]3NC(=O)O[C@@]31C)[C@H](O[C@@H]1O[C@H](C)C[C@H](N(C)C)[C@H]1O)[C@H]2C	2 (≈ 2.52 µM)	≤ 0.06	> 64	≤ 0.06	–	4 (≈ 5.04 µM)	≤ 0.06	≤ 0.06	4 (≈ 5.04 µM)	16 (≈ 20.1 µM)	≤ 0.06	–
CC[C@H]1OC(=O)[C@H](C)[C@H]2OC/C(=N\Oc3cccc(-c4ccccc4)c3)CCO[C@](C)(C[C@@H](C)C(=O)[C@H](C)[C@H]3NC(=O)O[C@@]31C)[C@H](O[C@@H]1O[C@H](C)C[C@H](N(C)C)[C@H]1O)[C@H]2C	4 (≈ 4.78 µM)	0.125 (≈ 0.15 µM)	4 (≈ 4.78 µM)	≤ 0.06	–	4 (≈ 4.78 µM)	0.125 (≈ 0.15 µM)	0.125 (≈ 0.15 µM)	4 (≈ 4.78 µM)	2 (≈ 2.39 µM)	≤ 0.06	0.125 (≈ 0.15 µM)
CC[C@H]1OC(=O)[C@H](C)[C@H]2OC/C(=N\OCCCc3ccccc3)CCO[C@](C)(C[C@@H](C)C(=O)[C@H](C)[C@H]3NC(=O)O[C@@]31C)[C@H](O[C@@H]1O[C@H](C)C[C@H](N(C)C)[C@H]1O)[C@H]2C	8 (≈ 9.97 µM)	0.125 (≈ 0.156 µM)	> 64	≤ 0.06	–	2 (≈ 2.49 µM)	0.125 (≈ 0.156 µM)	0.125 (≈ 0.156 µM)	2 (≈ 2.49 µM)	4 (≈ 4.99 µM)	≤ 0.06	–
CC[C@H]1OC(=O)[C@H](C)[C@H]2OC/C(=N\OCCCCc3ccccc3)CCO[C@](C)(C[C@@H](C)C(=O)[C@H](C)[C@H]3NC(=O)O[C@@]31C)[C@H](O[C@@H]1O[C@H](C)C[C@H](N(C)C)[C@H]1O)[C@H]2C	16 (≈ 19.6 µM)	0.25 (≈ 0.306 µM)	64 (≈ 78.4 µM)	≤ 0.06	0.125 (≈ 0.153 µM)	8 (≈ 9.8 µM)	0.25 (≈ 0.306 µM)	0.25 (≈ 0.306 µM)	4 (≈ 4.9 µM)	4 (≈ 4.9 µM)	≤ 0.06	0.25 (≈ 0.306 µM)
CC[C@H]1OC(=O)[C@H](C)[C@H]2OC/C(=N\OCCCCCc3ccccc3)CCO[C@](C)(C[C@@H](C)C(=O)[C@H](C)[C@H]3NC(=O)O[C@@]31C)[C@H](O[C@@H]1O[C@H](C)C[C@H](N(C)C)[C@H]1O)[C@H]2C	8 (≈ 9.64 µM)	0.25 (≈ 0.301 µM)	> 64	≤ 0.06	0.125 (≈ 0.151 µM)	4 (≈ 4.82 µM)	0.25 (≈ 0.301 µM)	0.25 (≈ 0.301 µM)	4 (≈ 4.82 µM)	8 (≈ 9.64 µM)	≤ 0.06	0.125 (≈ 0.151 µM)
CC[C@H]1OC(=O)[C@H](C)[C@H]2OC/C(=N\Oc3cccc(Cl)c3)CCO[C@](C)(C[C@@H](C)C(=O)[C@H](C)[C@H]3NC(=O)O[C@@]31C)[C@H](O[C@@H]1O[C@H](C)C[C@H](N(C)C)[C@H]1O)[C@H]2C	1 (≈ 1.26 µM)	≤ 0.06	32 (≈ 40.3 µM)	≤ 0.06	–	2 (≈ 2.52 µM)	≤ 0.06	≤ 0.06	2 (≈ 2.52 µM)	8 (≈ 10.1 µM)	≤ 0.06	–
CC[C@H]1OC(=O)[C@H](C)[C@H]2OC/C(=N\OCCc3ccccc3)CCO[C@](C)(C[C@@H](C)C(=O)[C@H](C)[C@H]3NC(=O)O[C@@]31C)[C@H](O[C@@H]1O[C@H](C)C[C@H](N(C)C)[C@H]1O)[C@H]2C	8 (≈ 10.2 µM)	≤ 0.06	> 64	≤ 0.06	–	2 (≈ 2.54 µM)	0.125 (≈ 0.159 µM)	0.125 (≈ 0.159 µM)	2 (≈ 2.54 µM)	16 (≈ 20.3 µM)	≤ 0.06	0.125 (≈ 0.159 µM)
CC[C@H]1OC(=O)[C@H](C)[C@H]2OC/C(=N/OCc3ccccc3)CCO[C@](C)(C[C@@H](C)C(=O)[C@H](C)[C@H]3NC(=O)O[C@@]31C)[C@H](O[C@@H]1O[C@H](C)C[C@H](N(C)C)[C@H]1O)[C@H]2C	64 (≈ 82.7 µM)	0.125 (≈ 0.162 µM)	> 64	≤ 0.06	0.125 (≈ 0.162 µM)	8 (≈ 10.3 µM)	0.5 (≈ 0.646 µM)	0.5 (≈ 0.646 µM)	16 (≈ 20.7 µM)	> 64	≤ 0.06	0.25 (≈ 0.323 µM)
CC[C@H]1OC(=O)[C@H](C)[C@H]2OC/C(=N\OCc3ccccc3)CCO[C@](C)(C[C@@H](C)C(=O)[C@H](C)[C@H]3NC(=O)O[C@@]31C)[C@H](O[C@@H]1O[C@H](C)C[C@H](N(C)C)[C@H]1O)[C@H]2C	4 (≈ 5.17 µM)	≤ 0.06	> 64	≤ 0.06	–	2 (≈ 2.58 µM)	≤ 0.06	≤ 0.06	2 (≈ 2.58 µM)	> 64	≤ 0.06	0.125 (≈ 0.162 µM)
CC[C@H]1OC(=O)[C@H](C)[C@@H](O[C@H]2C[C@@](C)(OC)[C@@H](O)[C@H](C)O2)[C@H](C)[C@@H](O[C@@H]2O[C@H](C)C[C@H](N(C)C)[C@H]2O)[C@](C)(O)C[C@@H](C)C(=O)[C@H](C)[C@@H](O)[C@]1(C)O [ERYTHROMYCIN]	> 64	0.13 (≈ 0.177 µM)	> 64	≤ 0.06	4 (≈ 5.45 µM)	4 (≈ 5.45 µM)	0.5 (≈ 0.681 µM)	> 64	4 (≈ 5.45 µM)	> 64	0.015 (≈ 0.0204 µM)	16 (≈ 21.8 µM)
CC[C@H]1OC(=O)[C@H](C)[C@H]2OC/C(=N\Oc3ccc4ccccc4c3)CCO[C@](C)(C[C@@H](C)C(=O)[C@H](C)[C@H]3NC(=O)O[C@@]31C)[C@H](O[C@@H]1O[C@H](C)C[C@H](N(C)C)[C@H]1O)[C@H]2C	2 (≈ 2.47 µM)	0.25 (≈ 0.309 µM)	32 (≈ 39.5 µM)	≤ 0.06	0.125 (≈ 0.154 µM)	4 (≈ 4.94 µM)	0.25 (≈ 0.309 µM)	0.25 (≈ 0.309 µM)	8 (≈ 9.88 µM)	0.5 (≈ 0.617 µM)	≤ 0.06	0.125 (≈ 0.154 µM)
CC[C@H]1OC(=O)[C@H](C)[C@H]2OC/C(=N\Oc3ccc(-c4ccccc4)cc3)CCO[C@](C)(C[C@@H](C)C(=O)[C@H](C)[C@H]3NC(=O)O[C@@]31C)[C@H](O[C@@H]1O[C@H](C)C[C@H](N(C)C)[C@H]1O)[C@H]2C	2 (≈ 2.39 µM)	1 (≈ 1.2 µM)	16 (≈ 19.1 µM)	≤ 0.06	0.125 (≈ 0.15 µM)	8 (≈ 9.57 µM)	0.5 (≈ 0.598 µM)	0.5 (≈ 0.598 µM)	8 (≈ 9.57 µM)	0.25 (≈ 0.299 µM)	≤ 0.06	0.25 (≈ 0.299 µM)
